pIC50: −log10 of the molar value.
Tests used:
[1] = target: glutathione S-transferase Pi (GSTP1) (Homo sapiens, UniProt P09211); assay: GSH substrate assay in recombinant GSTP1 lysates; format: biochemical
DPP3 = target: T1, DPP3 (Homo sapiens, UniProt Q9NY33); assay: peptidase substrate assay; format: biochemical
T1 sequence (Q9NY33 2-737): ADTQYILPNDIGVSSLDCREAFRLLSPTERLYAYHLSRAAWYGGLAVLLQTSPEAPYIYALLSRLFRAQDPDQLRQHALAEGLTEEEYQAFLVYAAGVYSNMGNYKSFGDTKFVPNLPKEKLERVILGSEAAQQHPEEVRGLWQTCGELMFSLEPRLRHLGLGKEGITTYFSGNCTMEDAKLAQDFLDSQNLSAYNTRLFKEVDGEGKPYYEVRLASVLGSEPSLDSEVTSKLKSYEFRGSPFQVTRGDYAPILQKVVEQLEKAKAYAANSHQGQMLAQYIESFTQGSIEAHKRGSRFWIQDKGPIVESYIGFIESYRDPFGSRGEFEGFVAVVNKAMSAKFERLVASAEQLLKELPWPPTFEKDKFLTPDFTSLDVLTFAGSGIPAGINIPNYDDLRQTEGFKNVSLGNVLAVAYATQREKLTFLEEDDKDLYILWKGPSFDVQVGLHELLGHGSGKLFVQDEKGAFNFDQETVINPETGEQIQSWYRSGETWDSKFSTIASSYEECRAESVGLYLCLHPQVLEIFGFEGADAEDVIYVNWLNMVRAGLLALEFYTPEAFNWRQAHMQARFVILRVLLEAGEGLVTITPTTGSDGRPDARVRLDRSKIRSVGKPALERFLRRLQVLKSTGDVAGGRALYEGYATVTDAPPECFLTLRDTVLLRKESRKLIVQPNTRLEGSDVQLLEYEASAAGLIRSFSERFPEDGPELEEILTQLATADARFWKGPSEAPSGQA
Summary of the method: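 Purified DPP3 was exposed to test compound over a concentration series, and its catalytic activity was read by a peptidase substrate assay. IC50 was reported with 95% confidence intervals; data are mean ± s.e.m. from n = 3 biologically independent experiments. Y417 engagement was measured by quantitative chemical proteomics with the HHS-482 probe on soluble proteome from HEK293T cells expressing recombinant human DPP3 (n = 2).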

YWHAE = target: T2, YWHAE (Homo sapiens, UniProt P62258); assay: competitive SILAC chemical proteomics in DM93 soluble proteome; format: cell-based
T2 sequence (P62258 1-255): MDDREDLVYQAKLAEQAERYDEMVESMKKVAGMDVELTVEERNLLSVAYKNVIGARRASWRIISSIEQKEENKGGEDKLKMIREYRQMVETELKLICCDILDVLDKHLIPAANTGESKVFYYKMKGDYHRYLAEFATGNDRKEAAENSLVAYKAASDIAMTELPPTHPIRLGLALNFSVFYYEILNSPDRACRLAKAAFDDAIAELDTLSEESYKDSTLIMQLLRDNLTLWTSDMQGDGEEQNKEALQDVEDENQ

Chain of glutathione S-transferase Pi (GSTP1) (P09211 2-210): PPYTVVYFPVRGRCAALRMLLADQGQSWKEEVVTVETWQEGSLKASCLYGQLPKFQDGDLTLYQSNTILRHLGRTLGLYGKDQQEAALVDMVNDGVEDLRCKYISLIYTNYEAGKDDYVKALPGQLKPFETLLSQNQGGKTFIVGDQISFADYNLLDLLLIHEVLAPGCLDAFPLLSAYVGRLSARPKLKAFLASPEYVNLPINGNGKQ

Row | pIC50 [1] | pIC50 (DPP3) | competitive SILAC chemical proteomics in DM93 soluble proteome (50 μM) (YWHAE) | SMILES
1 | 4.80 | – | – | O=S(=O)(c1ccc2ccccc2c1)n1cnc(-c2ccncc2)n1 [JWB198]
2 | – | 4.77 | > 6 SILAC ratio (SR) | COc1ccc(-c2ncn(S(=O)(=O)c3ccc(-c4ccccc4)cc3)n2)cc1 [JWB142]
